Reference: the RNAGym collection of RNA variant scans (doi:10.1126/science.aae0568)
Fewer inactive variants are shown than the library holds.

B1: tRNA (parent)
chain: GUUCCGUUGGCGUAAUGGUAACGCGUCUCCCUCCUAAGGAGAAGACUGCGGGUUCGAGUCCCGUACGGAACG

Variants of: B1
Test: yeast fitness relative to wild type (ratio to wild type); higher = fitter; tRNA-Arg(CCU), competitive growth, 37 C, YPD
Method in brief: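 For this measurement, the tRNA-Arg(CCU) gene was varied by chemical synthesis at a 3% per-site mutation rate across 69 sites, and each variant was placed at the native genomic locus in Saccharomyces cerevisiae. The pooled strains went through a 24-hour competition in YPD at 37°C in six parallel replicates, with amplicons from start and end populations read by 100-nucleotide paired-end sequencing. Darwinian fitness relative to wild type followed from the change in each genotype's frequency. Genotypes needed ≥ 100 starting reads, and estimates < 0.5 were set to 0.5.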
With GUCCCGUUGGCGUAAUGGUAACGCGUCUCCCUCCUAAGGAGAAGUCUGCAGGUUCGAGUCCCGUACGGAACG the yeast fitness was 0.849. GUCCCGUUGGCGUAAUGGUAACGCGUCUCCCUCCUAAGGAGAUGGCUGCGGGUUCGAGUCCCAUACGGAACG gave a yeast fitness of at most 0.5. For GUCUCGUUGGCGUAAUGGUAACGCGUCUCCCUCCUAAGGAGAAGACUGCGGGUUCGAGUCCCGUACGGUUCG, the yeast fitness was at most 0.5. For GUCCCGUUGGCGUAAUGGUAACGCGUCUCCCUCCUAAGGAGAUCACUGCGGGUUCGAGUCCCGCACGGAACG, the yeast fitness was 0.567. GUCCCGUUGGCGUAAUGGUAACGCGUCUCCCUCCUAAGGAGAAGUCUGCGGGUUCGAGUCCCGUACGGAACG showed a yeast fitness of 0.999. GUCCCGUUGGCGUAAUGGUAACGCGUCUCCCUCCUAAGGAGAAGCCUGCGGGUUCGAGUCCCGUACGGAACG showed a yeast fitness of 0.856. Work on GUCACGUUGGCGUAAUGGUAACGCGUCUCCCUCCUAAGGAGAAGGCUGCGGGUUCGAGUCCCGUACGGAACG yielded a yeast fitness of 0.531. GUCCCGUUGGCGUAAUGGUAACGCGUCUCCCUCCUAAGGAGAAGACUGCGGGUUCGAGUCCCGUCCGGAACG gave a yeast fitness of 1. With GUCCCGUUGGCGUAAUGGUAACGCGUCUCCCUCCUAAGGAGAAGACUGCGGGUUCGAGUCCCGUUCGGAACG the yeast fitness was 0.997. For GUCACGUUGGCGUAAUGGUAACGCGUCUCCCUCCUUAGGAGAUGACUGCGGGUUCGAGUCCCGUACGGAACG, the yeast fitness was at most 0.5. GUCGCGUGGGCGUAAUGGUAACGCGUCUCCCUCUUAGGGAGAAGACUGCGGGUUCGAGUCCCGUACGGAACG gave a yeast fitness of at most 0.5. Variant GUCGCGUUGGCGUAAUGGUGACGCGUCUCCCUCCUAAGGAGAGGACUGCGGGUUCGAGUCCCGUACGGAACG has a yeast fitness of at most 0.5. For GUCUCGUUGGCGUAAUGGUAACGCGUCUCCCUCCUAAGGAGAUGACUGCGGGUUCGAAUCCCGUACGGAACG, the yeast fitness was at most 0.5. Variant GUCUCGUUGGCGUAAUGGUAACGCGUCUCCCUCCUAAGGAGAAGACUGCGGGUUCGGGUCCCGUACGGAACG has a yeast fitness of 0.677. GUCCCGUUGGCGUAAUGGUAACGCGUCUCCCUCCUAAGGAGAUGACUGCGGGAUCGAGUCCCGUACGGAACG showed a yeast fitness of at most 0.5. GUCCCGUUGGCGUAAUGGUAACGCGUCUCCCUCCUAAGGAGAUGGCUGCGGGUUCGAGUCCCGUACGGAACG showed a yeast fitness of 0.567. Work on GUCUCGUUGGCGUAAUGGUCUCGCGUGUCCCUCCUAAGGAGUAGACUGCGGAUUCGAGUCCCGUACGGAACG yielded a yeast fitness of at most 0.5. GUCCCGUUGGCGUAAUGGUAACGCGUCUCCCUCCUAAGGAGAUGACUGCGGGUUCGAGUCCCGUACGGAACG gave a yeast fitness of 0.987. GUCCCGUUGGCGUAAUGGUAACGCGUCUCCCUCCUAAGGAGAGGACUGCGGGUUCGAGUCCCGUACGGAACG showed a yeast fitness of 0.999. Work on GUCGCGCUGGCGUAAUGGUACCCCGUCUCCCUCCUAAGGAGAAGACUGCGGGUUAGAGUCCCGACCGGAACG yielded a yeast fitness of at most 0.5. For GUCGCGUUGGCCUAAUGGUAACGCGUCUCCCUCCUAAGGAGAACACUGCGGGUUCGUGUCCCGUACGGAACG, the yeast fitness was at most 0.5. With GUCUGGUUGGCGUAACGGUAACGGGUCUCCCUCCUAAGGAGCAGACUGCGGGUUCGAAUCCCGUACGGAACG the yeast fitness was at most 0.5. In the case of GUCUCGUUGGCGUAGUGGUAACGCGACUCCCACCUAAGGAGAAGACUGCGGGUUCGAGUGCCGUACAGAACG, the yeast fitness is reported as at most 0.5. In the case of GUCACGUUGGCGUACUGGUAACGCGUGUCCCUUCUAAGGAGAAGACUGCGGGUUCGAGUCGCGUACGGAACG, the yeast fitness is reported as at most 0.5. Variant GUCUCGUUGGCGUAAUGGUAACGCGUCUCCCUCCUAAGGAGAAGACUGCGGGUUCGAGUCCCGUACGGAUCG has a yeast fitness of 0.841. Work on GUCGCGUUGGCGUAAUGGUAAGGCGUCUCCCUUCUCAGGUGAAGACUGCGGGUUCGAGUCCCGUACGGAACG yielded a yeast fitness of at most 0.5. Variant GUCCCGUUGGCGUAAUGGUAACGCGUCUCCCUCCUAAGGAGAUGGCUGCGGGUUCGAGUCCCGUACGGCACG has a yeast fitness of at most 0.5. GUCCCGUUGGCGUAAUGGUAACGCGUCUCCCUCCUAAGGAGAAGACUGCGGGUUCGGGUCCCGUACGGUACG showed a yeast fitness of 0.599. Work on GUCUCGUUGGCGUAAUGGUAACGGGUCUCCCUCCUAAGGAGAAGACUGUGGGUUCGAGUUACGUACGGAACG yielded a yeast fitness of at most 0.5. In the case of GUCCCGUUGGCGUAAUGGUAACGCGUCUCCCUCCUAAGGAGAAGACUGCGGGUUCGUGUCCCGUACGGAACG, the yeast fitness is reported as 0.713. Work on GUCCCGUUGGCGUAAUGGUAACGCGUCUCCCUCCUAAGGAGAAGACUGCGGGUUCGCGUCCCGUUCGGAACG yielded a yeast fitness of at most 0.5. GUCCCGUUGGCGUAAUGGUAACGCGUCUCCCUCCUAAGGAGAAGACUGCGGGUUCGAGUCCCGUACGGACCG showed a yeast fitness of 0.993. In the case of GUCCCGUUGGCGUAAUGGUAACGCGUCUCCCUCCUAAGGAGAAGACUGCGGGUUCGAGUCCCGUACGGAGCG, the yeast fitness is reported as 0.944. Variant GUCCCGUUGGCGUAAUGGUAACGCGUCUCCCUCCUAAGGAGAAGACUGCGGGUUCGGGUCCCGUACGGAUCG has a yeast fitness of 0.564. Work on GUCCCGUUGGCGUAAUGGUAACGCGUCUCCCUCCUAAGGAGAAGCCUACGGGUCCGAGUCCCGUACGGAACG yielded a yeast fitness of 0.751. With GUCGCGUUGGCGUAAUGGUAACGCGUCUCCCUCCUAAGGAGAAGACUGCGGGUUCGAGUCCCGUACGGAACG the yeast fitness was 0.891. GUCUCGUUGGCGUAAUGGUAACGUGUCUCCCUCCUAAGGAGAAGACUGCGGGUUCGAGUCCUGUACGGUACG showed a yeast fitness of 0.638. Variant GUCCCGUUGGCGUAAUGGUAACGCGUCUCCCUCCUAAGGAGAAGACUGCGGGUUCGAGUCCCGUACGGCACG has a yeast fitness of 0.967.
